The values that follow come from ChEMBL document CHEMBL3774328, “Optimization by Molecular Fine Tuning of Dihydro-β-agarofuran Sesquiterpenoids as Reversers of P-Glycoprotein-Mediated Multidrug Resistance” (J Med Chem, 2016).

The target of series [1] is T1, ATP-dependent translocase ABCB1 (Homo sapiens, UniProt P08183). The series is described as follows: Inhibition of human MDR1 expressed in mouse NIH/3T3 cells assessed as reduction in daunomycin IC50 at 10 uM by MTT assay. Format: cell-based. Particulars: nih3t3, 10 µM. The gist of the method: (§1)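 Parental NIH-3T3 and MDR1-G185 cells were grown in DMEM with 10% iFBS. They were exposed to increasing DNM or VLB (up to 500 ng/mL) with or without compound at fixed 1, 3 or 10 μM. Growth was read by MTT, and IC50 came from a four-parameter logistic fit. Reversal index = IC50 without compound / IC50 with compound in MDR1 cells. Mean ± SD of two independent experiments in triplicate.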
T1 sequence (P08183 whole entry): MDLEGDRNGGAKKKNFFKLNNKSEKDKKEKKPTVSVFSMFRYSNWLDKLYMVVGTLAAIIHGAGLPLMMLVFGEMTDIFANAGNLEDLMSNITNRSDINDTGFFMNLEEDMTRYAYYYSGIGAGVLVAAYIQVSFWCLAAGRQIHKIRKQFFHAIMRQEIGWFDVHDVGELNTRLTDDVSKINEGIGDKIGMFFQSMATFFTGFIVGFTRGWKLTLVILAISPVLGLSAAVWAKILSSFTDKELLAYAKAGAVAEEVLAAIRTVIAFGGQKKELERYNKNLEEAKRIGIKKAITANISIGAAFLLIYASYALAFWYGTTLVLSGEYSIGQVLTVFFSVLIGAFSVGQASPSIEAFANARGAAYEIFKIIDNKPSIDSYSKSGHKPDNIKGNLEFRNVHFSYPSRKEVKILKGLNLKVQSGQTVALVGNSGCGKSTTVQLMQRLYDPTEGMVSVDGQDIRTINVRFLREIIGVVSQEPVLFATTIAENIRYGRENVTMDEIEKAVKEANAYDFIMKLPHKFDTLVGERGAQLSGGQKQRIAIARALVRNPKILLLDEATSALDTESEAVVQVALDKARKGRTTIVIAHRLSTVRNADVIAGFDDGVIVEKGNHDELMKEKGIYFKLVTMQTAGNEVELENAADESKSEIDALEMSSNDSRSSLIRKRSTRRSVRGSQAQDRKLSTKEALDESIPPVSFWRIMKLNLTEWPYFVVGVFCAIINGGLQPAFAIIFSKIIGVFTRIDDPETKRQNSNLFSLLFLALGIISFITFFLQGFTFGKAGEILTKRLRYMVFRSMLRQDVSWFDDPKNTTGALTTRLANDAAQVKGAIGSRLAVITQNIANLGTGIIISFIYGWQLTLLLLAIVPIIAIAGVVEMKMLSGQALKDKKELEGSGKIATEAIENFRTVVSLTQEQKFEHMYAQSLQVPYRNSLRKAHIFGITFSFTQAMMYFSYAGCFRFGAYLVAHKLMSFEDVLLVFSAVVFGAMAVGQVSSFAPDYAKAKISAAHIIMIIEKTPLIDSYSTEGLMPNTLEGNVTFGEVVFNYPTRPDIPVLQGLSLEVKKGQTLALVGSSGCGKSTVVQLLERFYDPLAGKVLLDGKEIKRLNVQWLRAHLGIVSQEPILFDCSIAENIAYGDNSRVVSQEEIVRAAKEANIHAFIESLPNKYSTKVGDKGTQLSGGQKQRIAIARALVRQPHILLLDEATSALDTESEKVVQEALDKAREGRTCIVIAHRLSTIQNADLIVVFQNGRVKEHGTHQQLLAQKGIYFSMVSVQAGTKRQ

The target in series [2] is T1, ATP-dependent translocase ABCB1. The series is described as follows: Inhibition of human MDR1 expressed in mouse NIH/3T3 cells assessed as reduction in daunomycin IC50 at 1 uM by MTT assay. Format: cell-based. Particulars: nih3t3, 1 µM. The gist of the method:
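Parental NIH-3T3 and MDR1-G185 cells were grown in DMEM with 10% iFBS. They were exposed to increasing DNM or VLB (up to 500 ng/mL) with or without compound at fixed 1, 3 or 10 μM. Growth was read by MTT, and IC50 came from a four-parameter logistic fit. Mean ± SD of two independent experiments in triplicate.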

Series [3] shares this target. The series is described as follows: Inhibition of human MDR1 expressed in mouse NIH/3T3 cells assessed as reduction in vinblastine IC50 at 1 uM by MTT assay. Format: cell-based. Particulars: nih3t3, 1 µM. The method in brief:
as §1

Series [4] shares this target. The series is described as follows: Inhibition of human MDR1 expressed in mouse NIH/3T3 cells assessed as reduction in vinblastine IC50 at 10 uM by MTT assay. The format is cell-based. Particulars: nih3t3, 10 µM. The gist of the method: as §1
(In general: Tetrazolium assays rely on reduction of a dye to a coloured formazan, in cell work by metabolically active cells.)

Series [5] can be described thus: Intrinsic cytotoxicity against mouse NIH/3T3 cells by MTT assay. The format is cell-based, NIH3T3. The gist of the method: (§2)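 Intrinsic cytotoxicity was measured by MTT in parental NIH-3T3 and MDR1-G185 cells. CC50 came from a four-parameter logistic fit. The top tested concentration was 60 μM, limited by DMSO toxicity, and growth at 60 μM is given as % of untreated control. Mean ± SD of three independent experiments in duplicate.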

The nature of series [6]: Intrinsic cytotoxicity against mouse NIH/3T3 cells transfected with human MDR1 by MTT assay. The format is ADME, cell-based, NIH3T3. The gist of the method: as §2
The target in series [7] is T1, ATP-dependent translocase ABCB1. The series is described as follows: Inhibition of human MDR1 expressed in mouse NIH/3T3 cells assessed as reduction in daunomycin IC50 at 3 uM by MTT assay. Format: cell-based. Particulars: nih3t3, 3 µM. The method in brief: as §1
Series [8] has the same target. The series is described as follows: Inhibition of human MDR1 expressed in mouse NIH/3T3 cells assessed as reduction in vinblastine IC50 at 3 uM by MTT assay. Particulars: nih3t3, 3 µM. The format is cell-based. The gist of the method:
as §1

For series [9] the target is unchanged. The series is described as follows: Inhibition of human MDR1 expressed in mouse NIH/3T3 cells assessed as inhibition of daunomycin efflux incubated for 30 mins by flow cytometry. The format is cell-based, NIH3T3. The method in brief:
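Ki for DNM efflux. MDR1-G185 NIH-3T3 cells were incubated 30 min at 37 °C with DNM (2 μM) and varying compound concentrations, then read by flow cytometry. Fluorescence was converted to % P-gp inhibition, normalized to cells treated with 5 mM sodium orthovanadate (100%). Ki was fitted from I = (Imax × S)/(Ki + S). Mean ± SD of three independent experiments in triplicate.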
(In general: Flow cytometry measures light scatter and fluorescence of single cells or particles in a stream.)

The nature of series [10]: Intrinsic cytotoxicity against mouse NIH/3T3 cells assessed as cell growth at 60 uM by MTT assay. Format: cell-based, NIH3T3. Particulars: read-out: Activity. The gist of the method: as §2

The CC50 is the concentration at which the toxic effect on the cells reaches its halfway point. With `CC(=O)O[C@H]1CC[C@](C)(O)[C@]23OC(C)(C)[C@H]([C@H](OC(=O)/C=C\c4ccccc4)[C@H](OC(=O)c4ccccc4)[C@]12C)[C@H]3OC(C)=O`, the “fold change (FC)” value is 30.3 in series [1]; 7 in series [2]; 12.1 in [3]; 77 in [4]; 24 in series [7]; 19.7 in series [8]. In addition, the CC50 in series [5] came to 12 µM; in series [6], 22.9 µM.

By Ki is commonly meant a measure of affinity in units of concentration, obtained from inhibition or displacement. For the compound `CC(=O)O[C@H]1CC[C@](C)(OC(=O)CN2CCOCC2)[C@]23OC(C)(C)[C@H]([C@H](OC(=O)/C=C/c4ccccc4)[C@H](OC(=O)c4ccccc4)[C@]12C)[C@H]3OC(C)=O`, the “fold change (FC)” value in series [1] came to 16.1; in series [2] it was 5.7; in series [3], 21.1; in [4], 173.4; in series [7] it was 10.9; in series [8], 49.6. For the same compound, the Ki in [9] worked out at 0.31 µM. Besides, the figures for the CC50 in series [5] and in series [6] were 36.2 µM and 33.1 µM, respectively.

Turning to `COC(=O)CCCC(=O)O[C@@H]1[C@H]2[C@H](OC(=O)/C=C/c3ccccc3)[C@H](OC(=O)c3ccccc3)[C@]3(C)[C@@H](OC(C)=O)CC[C@](C)(O)[C@@]13OC2(C)C`, the “fold change (FC)” value was 15.9 in series [1]; 6 in series [2]; 7.5 in series [3]; 103.6 in series [4]; 12.3 in series [7]; 37.7 in series [8]. In [10], the viability at 60 µM worked out at 71.3%. Further, the Ki in [9] came to 0.61 µM. Moreover, the CC50 in series [5] was > 60 µM; in series [6] it was 28.2 µM.

Turning to `CC(=O)O[C@H]1CC[C@](C)(O)[C@]23OC(C)(C)[C@H]([C@H](OC(=O)/C=C/c4ccccc4)[C@H](OC(=O)c4ccccc4)[C@]12C)[C@H]3OC(=O)CCC(=O)OCCO`, the “fold change (FC)” value in series [1] is recorded as 10.6; in [2], 2.6; in series [3] it was 6.5; in series [4], 145.9; in series [7], 7.5; in [8] it was 26.8. In addition, the Ki in series [9] stood at 0.5 µM. For the same compound, the CC50 was 27.7 µM in series [5] and 29.2 µM in series [6].

Take `CC(=O)O[C@H]1CC[C@](C)(O)[C@]23OC(C)(C)[C@H]([C@H](OC(=O)/C=C\c4ccccc4)[C@H](OC(=O)c4ccccc4)[C@]12C)[C@H]3OC(=O)c1cnccn1`: the “fold change (FC)” value in series [1] was determined as 9; in [2], 3.2; in series [3], 5.2; in series [4], 39.6; in [7], 5.2; in series [8] it was 18.7. The viability at 60 µM in series [10] was 68.3%. In series [9], the Ki is 0.42 µM. In addition, the CC50 was > 60 µM in series [5] and 31.2 µM in [6].

`CC(=O)O[C@H]1CC[C@@H](C)[C@]23OC(C)(C)[C@H]([C@H](OC(=O)CCc4ccccc4)[C@H](OC(=O)c4ccccc4)[C@]12C)[C@H]3O`: in [10], the viability at 60 µM was 72.3%. The Ki in series [9] came to 0.4 µM. The results for the CC50 in [5] and in series [6] were > 60 µM and 14.2 µM, respectively.

Regarding `CC(=O)O[C@H]1CC[C@](C)(O)[C@@]23OC(C)(C)[C@@H](C2=O)[C@H](OC(=O)/C=C/c2ccccc2)[C@H](OC(=O)c2ccccc2)[C@]13C`, the “fold change (FC)” value in [1] is 15.9; in series [2] it was 5.2; in [3], 11.6; in series [4], 106.3; in [7] it was 10.4; in series [8], 29.4. Moreover, the Ki in series [9] worked out at 0.63 µM. Besides, the results for the CC50 in series [5] and in series [6] were 18.9 µM and 34.8 µM, respectively.

Turning to `CC(=O)O[C@H]1CC[C@](C)(O)[C@]23OC(C)(C)[C@H]([C@H](OC(=O)/C=C/c4ccccc4)[C@H](OC(=O)c4ccccc4)[C@]12C)[C@H]3OC(=O)C1CC1`, the Ki in series [9] stood at 0.24 µM. Besides, the CC50 worked out at 50.3 µM in [5] and 11.2 µM in series [6].

Regarding `CCC(C)C(=O)O[C@@H]1[C@H]2[C@H](OC(=O)/C=C/c3ccccc3)[C@H](OC(=O)c3ccccc3)[C@]3(C)[C@@H](OC(C)=O)CC[C@](C)(O)[C@@]13OC2(C)C` (some centres undefined), the viability at 60 µM in [10] was found to be 57.3%. Further, the Ki in series [9] amounted to 0.41 µM. In addition, the CC50 was > 60 µM in series [5] and 13.2 µM in [6].

Regarding `CC(=O)O[C@H]1CC[C@](C)(O)[C@]23OC(C)(C)[C@H]([C@H](OC(=O)/C=C/c4ccccc4)[C@H](OC(=O)c4ccccc4)[C@]12C)[C@H]3OC(=O)CCC(=O)OC1CCCCC1O` (some centres undefined), the “fold change (FC)” value in [1] was found to be 12.8; in series [2], 3.9; in series [3], 9.9; in [4], 107.8; in series [7], 11; in [8], 40.3. Besides, in series [9], the Ki amounted to 0.46 µM. In addition, the CC50 in [5] was 24.3 µM; in series [6], 19.9 µM.

As to `CC(=O)O[C@H]1CC[C@](C)(O)[C@]23OC(C)(C)[C@H]([C@H](OC(=O)/C=C/c4ccccc4)[C@H](OC(=O)c4ccccc4)[C@]12C)[C@H]3OC(=O)CBr`, the Ki in series [9] was 0.31 µM. The CC50 in series [5] came to 8.6 µM; in series [6] it was 5.7 µM.

In the case of `CCCC(=O)O[C@@H]1[C@H]2[C@H](OC(=O)/C=C/c3ccccc3)[C@H](OC(=O)c3ccccc3)[C@]3(C)[C@@H](OC(C)=O)CC[C@](C)(O)[C@@]13OC2(C)C`, in series [9], the Ki amounted to 0.32 µM. In addition, the CC50 in series [5] is 44.9 µM; in [6] it was 18.3 µM.

For `COC(=O)CCC(=O)O[C@@H]1[C@H]2[C@H](OC(=O)/C=C/c3ccccc3)[C@H](OC(=O)c3ccccc3)[C@]3(C)[C@@H](OC(C)=O)CC[C@](C)(O)[C@@]13OC2(C)C`, the Ki in [9] turned out to be 0.23 µM. Further, the CC50 in series [5] was 36.4 µM; in series [6], 17.6 µM.

For the compound `CCOC(=O)CCC(=O)O[C@@H]1[C@H]2[C@H](OC(=O)/C=C/c3ccccc3)[C@H](OC(=O)c3ccccc3)[C@]3(C)[C@@H](OC(C)=O)CC[C@](C)(O)[C@@]13OC2(C)C`, in [9], the Ki is 0.26 µM. The CC50 turned out to be 58.9 µM in series [5] and 15.3 µM in series [6].

On to `CC(=O)O[C@H]1CC[C@](C)(Cl)[C@]23OC(C)(C)[C@H]([C@H](OC(=O)/C=C/c4ccccc4)[C@H](OC(=O)c4ccccc4)[C@]12C)[C@H]3Cl`, for which the “fold change (FC)” value is listed as 14.8 in [1]; 5.2 in [2]; 11.6 in [3]; 113.9 in series [4]; 12.9 in series [7]; 33 in series [8]. Also, the Ki in series [9] amounted to 1.34 µM. The results for the CC50 in [5] and in series [6] were 43.7 µM and 31.4 µM, respectively.

In the case of `CC(=O)O[C@H]1CC[C@](C)(O)[C@]23OC(C)(C)[C@H]([C@H](OC(=O)/C=C\c4ccccc4)[C@H](OC(=O)c4ccccc4)[C@]12C)[C@H]3OC(=O)c1ccccc1`, the “fold change (FC)” value in series [1] amounted to 14.7; in series [2], 4.1; in series [3], 15.5; in series [4], 59.5; in series [7], 14.5; in series [8], 30.1. Besides, in [9], the Ki worked out at 0.25 µM. Besides, the CC50 worked out at 27.2 µM in series [5] and 25.9 µM in series [6].

In the case of `CC(=O)O[C@H]1CC[C@](C)(O)[C@]23OC(C)(C)[C@H]([C@H](OC(=O)CCc4ccccc4)[C@H](OC(=O)c4ccccc4)[C@]12C)[C@H]3O`, the “fold change (FC)” value stood at 11.6 in [1]; 3.3 in series [2]; 11.1 in series [3]; 43.8 in series [4]; 8.1 in [7]; 23.6 in series [8]. The Ki in [9] stood at 0.47 µM. In addition, the results for the CC50 in series [5] and in series [6] were 25.4 µM and 30.3 µM, respectively.
